In ChEMBL document CHEMBL1130063, “Design and synthesis of potent antitumor 5,4'-diaminoflavone derivatives based on metabolic considerations” (J Med Chem, 1997):

Experiments:
MCF7 [1] = experiment: Growth-Inhibitory activity against MCF-7 Cells in the presence of S-9 Mix; type: functional, cell-based; settings: Homo sapiens
Summary of the method: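 MCF-7 cells were exposed to compound for 6 days and counted with a microcell counter. S-9 mix was in the medium at 0.125% of a 30% S-9 mix solution. That solution was made from rat liver S-9, glucose 6-phosphate, β-NADPH, 20 mM HEPES, 50 mM MgCl2, 330 mM KCl and water.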

MCF7 [2] = experiment: Growth-Inhibitory activity against MCF-7 Cells in the absence of S-9 Mix; type: functional, cell-based, Homo sapiens
Summary of the method: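 MCF-7 cells were exposed to compound for 6 days in medium without S-9 mix, and cells were counted with a microcell counter.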

HepG2 = experiment: In vitro Growth Inhibitory activity against HepG2 Human liver cancer cell line; type: functional, cell-based
Summary of the method: (§1)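 Cells were grown with 10% FBS. Seeding per well was 3 × 10^3 for Ishikawa, 5 × 10^3 for Hep-G2, 2.5 × 10^3 for WiDr and 1.5 × 10^3 for ACHN. Exposure lasted 6 days, followed by microcell-counter cell counts.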

Ishikawa = experiment: In vitro Growth Inhibitory activity against Ishikawa Human endometrial cancer cell line; type: functional, cell-based; summary of the method: as §1
MDA-MB-453 = experiment: In vitro Growth Inhibitory activity against MD-453 Human breast cancer cell line; type: functional, cell-based
Summary of the method: (§2)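 Each cell line was treated for 6 days, and growth was read by counting cells with a microcell counter.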

SK-BR-3 = experiment: In vitro Growth Inhibitory activity against SK-BR-3 Human breast cancer cell line; type: functional, cell-based
Summary of the method: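 SK-BR-3 was seeded at 1 × 10^4 cells/well in McCoy's 5a with 10% FBS, treated for 6 days, and counted with a microcell counter.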

T47D = experiment: In vitro Growth Inhibitory activity against T-47D Human breast cancer cell line; type: functional, cell-based
Summary of the method: (§3)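 Cells were grown in RPMI 1640 with 10% FBS. Seeding per well was 3 × 10^3 for T-47D and OVCAR-3, and 1.5 × 10^3 for MKN-28 and PSN-1. Compound exposure lasted 6 days, and cells were counted with a microcell counter.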

PSN1 = experiment: In vitro Growth Inhibitory activity against PSN-1 Human pancreas cancer cell line; type: functional, cell-based; summary of the method: as §3
ACHN = experiment: In vitro Growth Inhibitory activity against ACHN Human kidney cancer cell line; type: functional, cell-based; summary of the method: as §1
MKN-28 = experiment: In vitro Growth Inhibitory activity against MKN Human stomach cancer cell line; type: functional, cell-based; summary of the method: as §3
MCF7 [3] = experiment: In vitro Growth Inhibitory activity against MCF-7 Human breast cancer cell line; type: functional, cell-based; summary of the method: as §2
A-431 = experiment: In vitro Growth Inhibitory activity against A431 Human vulva cancer cell line; type: functional, cell-based
Summary of the method: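 A431 was seeded at 1.5 × 10^3 cells/well in Dulbecco's modified Eagle's medium with FBS, treated for 6 days, and counted with a microcell counter.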

OVCAR-3 = experiment: In vitro Growth Inhibitory activity against OVCAR-3 Human ovarian cancer cell line; type: functional, cell-based; summary of the method: as §3
WiDr = experiment: In vitro Growth Inhibitory activity against WiDr Human colon cancer cell line; type: functional, cell-based; summary of the method: as §1
A2780 = experiment: In vitro Growth Inhibitory activity against A2780 Human ovarian cancer cell line; type: functional, cell-based
Summary of the method: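 A2780 was seeded at 1 × 10^3 cells/well in RPMI 1640 with 5% FBS, exposed to compound for 6 days, and counted with a microcell counter.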

Row | IC50 (MCF7 [1]) | IC50 (MCF7 [2]; Homo sapiens, MCF7) | Structure (SMILES) | other results
1 | 250 nM | 9.8 nM | Nc1ccc(-c2cc(=O)c3c(N)ccc(Cl)c3o2)cc1 | –
2 | 16000 nM | 5300 nM | Nc1ccc(-c2cc(=O)c3c(N)ccc(O)c3o2)cc1 | –
3 | – | 6300 nM | Nc1ccc(-c2cc(=O)c3c(N)c(Br)cc(Br)c3o2)cc1 | –
4 | 170 nM | 6.9 nM | Nc1ccc(-c2cc(=O)c3c(N)ccc(F)c3o2)cc1 | –
5 | – | 21000 nM | COc1ccc(N)c2c(=O)cc(-c3ccc(N)cc3)oc12 | IC50 (MCF7 [2]; mcf7): 19000 nM
6 | 25 nM | 1.2 nM | Nc1ccc(-c2cc(=O)c3c(N)c(F)cc(F)c3o2)cc1F | IC50 (HepG2): 2.8 nM; IC50 (Ishikawa): 13 nM; IC50 (MDA-MB-453): > 1000 nM; IC50 (SK-BR-3): 2.5 nM; IC50 (T47D): 31 nM; IC50 (PSN1): > 1000 nM; IC50 (ACHN): > 1000 nM; IC50 (MKN-28): > 1000 nM; IC50 (MCF7 [3]): 1.2 nM; IC50 (A-431): > 1000 nM; IC50 (OVCAR-3): 14 nM; IC50 (WiDr): > 1000 nM; IC50 (A2780): 1.3 nM
7 | 180 nM | 15 nM | Cc1ccc(N)c2c(=O)cc(-c3ccc(N)c(F)c3)oc12 | –
8 | > 10000 nM | 3.9 nM | Nc1ccc(-c2cc(=O)c3c(N)c(Cl)ccc3o2)cc1 | –
9 | 130 nM | 4.4 nM | Nc1ccc(-c2cc(=O)c3c(N)c(F)ccc3o2)cc1 | –
10 | 210 nM | 7.3 nM | Nc1ccc(-c2cc(=O)c3c(N)cccc3o2)cc1 | –
11 | 610 nM | 53 nM | Nc1ccc(-c2cc(=O)c3c(N)c(Cl)cc(Cl)c3o2)cc1 | –
12 | 89 nM | 4 nM | Nc1c(F)cc(-c2cc(=O)c3c(N)c(F)cc(F)c3o2)cc1F | –
13 | 110 nM | 36 nM | Cc1cc(C)c2oc(-c3ccc(N)c(F)c3)cc(=O)c2c1N | –
14 | 46 nM | 6 nM | Nc1ccc(-c2cc(=O)c3c(N)c(F)cc(F)c3o2)cc1 | –
